Screens (PubChem)
Jurkat tox 60K: cytotoxic compounds reducing Jurkat cell viability. Jurkat E6.1 viability, ATP luminescence, 48 h. inhibition, % at 4 µM. 56,000 compounds, 1.2% hits;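 active means inhibition above the mean inhibition of all tested compounds plus 3 SD, cut at about 28% in these data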
D1 mod: D1 dopamine receptor (human) allosteric modulation; P21728; HEK293 D1, CRE-luciferase, dopamine EC30 potentiation; actives deviate in either direction; B-score at 10 µM; 58,000 compounds, 5.9% hits;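 active means luminescence count or its row- and column-corrected plate score outside the 99.7% band of the plate's sample wells, on either side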
M1 antagonist: M1 muscarinic receptor (rat) antagonism; 64,000 compounds, 3.4% hits; P08482; B-score at 10 µM; CHO-M1 cells, Fluo-4 calcium, ACh EC80 antagonist mode; stronger effect = lower value;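 active means calcium fluorescence response, raw or row-and-column corrected B-score, differing from the plate sample mean either way at a set confidence level, mostly lower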
Target sequence (P08482 whole entry, looked up): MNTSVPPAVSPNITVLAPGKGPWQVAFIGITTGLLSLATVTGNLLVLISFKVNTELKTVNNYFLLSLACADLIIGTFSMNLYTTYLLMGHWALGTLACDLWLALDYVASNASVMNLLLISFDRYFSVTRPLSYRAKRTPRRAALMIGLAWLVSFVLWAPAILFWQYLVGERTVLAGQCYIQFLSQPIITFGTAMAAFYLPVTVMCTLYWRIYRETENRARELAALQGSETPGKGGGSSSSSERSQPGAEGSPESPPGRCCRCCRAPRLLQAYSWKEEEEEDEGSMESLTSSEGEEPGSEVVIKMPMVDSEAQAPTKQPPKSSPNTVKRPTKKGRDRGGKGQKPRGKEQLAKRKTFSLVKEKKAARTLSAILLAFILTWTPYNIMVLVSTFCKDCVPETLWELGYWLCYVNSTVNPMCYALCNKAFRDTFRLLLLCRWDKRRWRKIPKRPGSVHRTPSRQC
DAT uptake mod: modulates human dopamine transporter uptake under cocaine; LLC-PK1 hDAT cells, [14C]-dopamine uptake with cocaine IC80; actives deviate in either direction; B-score at 10 µM; 110,000 compounds, 1.3% hits; AID 449768;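 active means Z score or B-score, a plate-position-corrected score, falls beyond the plate's 99.7% confidence bounds, in either direction; inactive means both scores lie inside the 99.7% bounds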;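 further: scored against the spread of the other compound wells on the same plate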
HEK293 NFkB inh: inhibitors of the PMA/ionomycin-induced NF-kB reporter in HEK293 cells; HEK-293 NF-kB luciferase reporter, luminescence; inhibition, % at 3 µM; 62,000 compounds, 0.21% hits; AID 465;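 active means inhibition above the mean of all tested compounds plus 3 SD, cut at about 40% in these data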;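 further: 0% = stimulated DMSO wells and 100% = 10 µM reference inhibitor 5653914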
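System – HEK-293 cells with stable firefly luciferase reporter driven by four HIV NF-kB elements · Doses – one dose, 3 µM · Schedule – 1 h compound pre-incubation, 16 h PMA/ionomycin at 37 °C · Technique – luminescence from luciferase substrate reagent · Measure – percent inhibition normalized per plate to DMSO and reference-inhibitor controls · Replicates – tested once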
M1 agonist: M1 muscarinic receptor agonism | CHO-M1 cells, Fluo-4 calcium fluorescence, agonist mode; stronger effect = higher value | B-score at 10 µM | 64,000 compounds, 3% hits | AID 626;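 active means fluorescence rise, raw or as B-score row- and column-corrected plate score, outside the 99.7% band of its plate's samples, either direction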
M1 antag confirm: M1 muscarinic receptor (rat) antagonism, confirmed. AID 677. 1,700 compounds, 43% hits. shares compounds with M1 antagonist. calcium response (max-min fluorescence) at 10 µM. CHO-M1 cells, Fluo-4 calcium, ACh EC80 antagonism; stronger effect = lower value;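 active means calcium response below the same-plate mean of wells given acetylcholine alone at its 80%-effect dose, minus 3 SD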;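 further: raw fluorescence intensity difference in arbitrary instrument units and not normalized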
mGluR4 antag: mGluR4 (human) activity, M1 antagonist secondary assay | shares compounds with M1 antagonist | CHO-mGluR4 calcium flux, Fluo-4 fluorescence, glutamate EC80; stronger effect = lower value | 1,700 compounds, 0.9% hits | fluorescence response (max-min) at 10 µM;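 active means fluorescence response below the plate's average for near-maximal glutamate wells, less 3 SD of those wells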;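 further: raw unnormalized fluorescence span taken in the window right after glutamate addition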
Starred values were filed as active, the others as inactive; / = no result given. The list is not random: actives were taken first. Their share in the collection is about 7.6%.

SMILES	Jurkat tox 60K	D1 mod	M1 antagonist	DAT uptake mod	HEK293 NFkB inh	M1 agonist	M1 antag confirm	mGluR4 antag
Cc1cc(C)cc(-n2nnc(C(=O)NCc3ccc4c(c3)OCO4)c2N)c1	3.7	0.0246	0.186	0.191	19.0	-0.478	/	/
Cc1cc(N2CCN(c3nc(N4CCOCC4)nc4ccccc34)CC2)c2ccccc2n1	0.6	/	-7.14*	/	17.8	0.282	24.1*	239
O=C(Nc1ccccc1C(=O)NCc1ccco1)NC1CCCCC1	/	2.86	-3.12*	0.723	10.0	-0.038	639	243
CCOC(=O)c1ccc(-n2[nH]c(-c3ccccc3)cc2=O)cc1	/	-2.01	-17*	-2.05	8.2	-0.027	691	190
CC(NC(=O)CSc1ncnc2nc[nH]c12)c1ccccc1 (stereo not drawn)	/	1.61	-3.84*	0.87	/	0.392	667	259
CCN1C(=O)/C(=C\N2CCCCCC2)SC1=S	6.2	/	-8.72*	1.05	1.5	-2.14	16.3*	220
CCCCSc1nnc2n(CCc3ccccc3)c(=O)c3c4c(sc3n12)COC(C)(C)C4	/	/	-0.207	-0.246	/	-0.858	/	/
CCCCCn1c(=NC(=O)c2ccco2)c(C(=O)OCC)cc2c(=O)n3ccccc3nc21	0.1	3.17	-0.403	/	21.1	1.88	/	/
CCn1c2ccccc2c2nnc(SCC(=O)NCCOC)nc21	3.2	0.977	0.00425	-0.134	2.1	-0.31	/	/
CCCCOc1ccc(NC2=NC3(CCCC3)N=C(N)N2)cc1	4.7	-4.19	-2.99*	/	-1.9	0.217	477*	226
Cc1nc2ccccc2c2oc(C(=O)NCCN3CCCCC3C)cc12 (stereo not drawn)	2.2	0.0508	-3.39*	-0.338	18.9	-0.626	354*	242
CN1CC=C2C(C#N)=C(N)C(C#N)(C#N)[C@H](c3ccoc3)[C@H]2C1	/	/	/	0.114	/	/	/	/
CC1(C)Cc2c(sc(NC(=O)c3ccco3)c2C#N)CO1	-8.6	-1.98	-0.357	0.226	-21.6	0.133	/	/
CC1=CC(C)(C)N=C(Nc2ccc(C)cc2)S1	3.4	/	-4.96*	1.21	-1.3	-0.13	275*	218
COc1ccc(NC(=O)CSc2nccn2-c2cccc(OC)c2)cc1	5.6	0.193	0.0273	-0.655	11.8	-0.322	/	/
COCc1[nH]nc2c1C(c1ccsc1)C(C#N)=C(N)O2 (stereo not drawn)	1.7	-0.456	-2.75*	-0.253	-6.8	-0.0193	552	200
CCOc1ccc(NC(=O)C2CC(=O)N(c3cc(C)cc(C)c3)C2)cc1 (stereo not drawn)	-4.9	-0.18	-2.82*	0.0751	8.6	-0.141	505	231
CC(C)CC(=O)NC1(C(F)(F)F)C(=O)N(Cc2ccccc2)C2=C1C(=O)CC(C)(C)C2 (stereo not drawn)	/	/	/	0.126	/	/	/	/
Cc1cccc(NC(=O)c2sc(NC(=O)c3ccco3)c(C#N)c2C)c1C	-1.5	0.0906	-2.47*	0.578	14.8	-0.627	612	229
COc1ccc(/C(CC2(O)C(=O)Nc3ccccc32)=N\O)cc1 (stereo not drawn)	11.1	/	-2.52*	-1.85	-7.2	0.366	585	233
CCOc1ccccc1-c1nc(-c2ccc(C)nc2OC)no1	/	-0.338	-0.784*	-0.0272	-34.3	-0.0657	663	237
CSc1nnc(-c2sc3cc(C(F)(F)F)cnc3c2-c2ccccc2)n1C	/	/	/	-0.155	/	/	/	/
O=c1cc(-c2ccccc2Cl)c2c([nH]1)CCC2	-12.3	0.192	0.11	-0.413	-8.7	-1.21	/	/
O=C(Nc1ccc2c(c1)OCO2)c1noc2c1CCCCC2	5.8	-4.42*	-4.04*	-1.92	-32.2	0.0571	387*	232
O=C(C1CCCCC1)N1CCC(c2nc3c(nnn3Cc3ccccc3Cl)c(=O)[nH]2)CC1	2.5	1.77	0.295	/	2.6	-0.0508	/	/
SMILES	Jurkat tox 60K	D1 mod	M1 antagonist	DAT uptake mod	HEK293 NFkB inh	M1 agonist	M1 antag confirm	mGluR4 antag
CCc1ccccc1NC1c2ccccc2C(=O)N1Cc1ccco1 (stereo not drawn)	1.0	-0.00986	-2.16*	1.02	17.6	2.19	458	199
O=C(c1ccco1)N1CCN(CCCCN2C(=O)c3ccccc3C2=O)CC1	/	1.65	-1.36*	0.81	10.9	-0.474	637	227
COc1ccc(OC)c(CNc2nc3ccccc3n2CCN2CCCCC2)c1	2.1	-1.04	/	1.36	7.4	/	/	/
O=C1c2cccnc2C(=O)N1CO	-4.8	/	-2.42*	-0.183	3.3	-0.778	581	216
COc1ccc(-c2ccc(SCC(=O)NCc3ccco3)nn2)cc1	0.1	0.517	-13*	-0.616	3.9	0.0394	584	211
Cc1cccc(N2CC3=C(C2=O)C(c2ccccc2)NC(=O)N3C)c1 (stereo not drawn)	-2.1	0.257	0.00543	0.261	19.8	0.204	/	/
CCn1c(CNC(=O)c2ccco2)nnc1SCC(=O)Nc1cc(C(F)(F)F)ccc1Cl	10.5	-0.311	-1.16*	0.506	22.5	0.262	659	184
CCCCc1cc(=O)oc2c(CN3CCCC3)c(O)ccc12	/	/	-2.27*	-1.23	/	-0.645	522	190
COc1ccc(NC(C)=O)cc1NC(=O)CN1CCN(C(=O)c2ccco2)CC1	/	/	/	1.97	/	/	/	/
c1ccc2c(Cn3ccnc3)c[nH]c2c1	-9.8	-0.0633	-0.965	-1.23	13.3	0.183	/	/
CSc1cccc(NC(=O)CSc2nc3ccccc3o2)c1	-1.5	0.101	-3.27*	-0.599	6.1	-0.0116	577	272
NC(=O)COc1ccc(=O)n(-c2ccccc2)n1	0.8	/	-2.36*	-0.229	10.7	-0.764	564	226
CN(C)C(=O)CSc1nnc(CCNC(=O)OC(C)(C)C)o1	-7.6	0.06	0.0388	0.282	14.7	1.12	/	/
O=C(CN1C(=O)c2ccccc2C1=O)N1CCN(C(=O)c2ccco2)CC1	/	/	/	-0.939	/	/	/	/
COCC(COCCCNC(=O)Nc1ccc(Br)cc1)OC (stereo not drawn)	9.8	-0.362	-1.58*	0.397	9.3	-0.336	553	214
O=C(COC(=O)CCNS(=O)(=O)c1ccc(Cl)cc1)NCc1ccco1	0.3	-0.123	-2.82*	0.239	17.4	1.42	612	240
COC(=O)c1cc2c(=O)n3ccccc3nc2n(C(C)C)c1=N	-6.7	2.53	-0.293	/	10.1	-0.72	/	/
COc1ccc(C(=O)c2c(C(F)(F)F)oc3c2C(=O)c2ccccc2C3=O)cc1OC	/	/	/	-0.568	/	/	/	/
Cn1nc(CC(=O)NC2CCCCCCCCCCC2)c2ccccc2c1=O	/	/	/	0.487	/	/	/	/
Cc1cc(C)n(CC(=O)n2nc(C)cc2C)n1	/	-0.549	-0.265	-1.07	/	-0.0179	/	/
CC(C)C(=O)Nc1cccc(C(=O)Nc2nnc(C(C)(C)C)s2)c1	/	/	/	1.27	/	/	/	/
